Values joined by “and” are separate entries in the source; they are usually repeats but may differ in a detail not shown here. Equal values may be shown once.
What was measured:
Format in all cases: toxicity, cell-based
Fibroblast = experiment: Multiplex assay against human fibroblast; details: 10 µM, compound concentration 10 uM, number of replicates 2
Outline: (§1)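 Four dyes were applied at seeding to live cells: Hoechst33342, BioTracker Green Microtubule Cytoskeleton Dye, MitoTracker Red and Annexin V Alexa Fluor 680. Imaging after compound addition used a CQ1 microscope at 37°C and 5% CO2. CellPathfinder machine-learning gating then sorted cells into Hoechst high-intensity objects or normal cells, normal cells into healthy, pyknosed or fragmented nuclei, and pyknosed cells into mitotic or apoptotic, with tubulin, mitochondrial-mass and membrane-permeability phenotypes given as per cents of healthy-nucleus cells.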

HEK-293T = experiment: Multiplex assay against HEK293T; details: human, 10 µM, compound concentration 10 uM, number of replicates 2; outline: as §1
U2OS = experiment: Multiplex assay against U2OS; details: human, 10 µM, compound concentration 10 uM, number of replicates 2; outline: as §1

For `CN[C@@H]1C[C@H]2O[C@@](C)([C@@H]1OC)n1c3ccccc3c3c4c(c5c6ccccc6n2c5c31)C(=O)NC4` [STAUROSPORINE], the “Population Apoptotic (%)” value (Fibroblast; 12 h) was 76% and 73% and 72% and 71%, the “Population Fragmented Nuclei (%)” value (Fibroblast; 12 h) was 16% and 10% and 13% and the “Population Healthy Nuclei (%)” value (Fibroblast; 12 h) was 10% and 6% and 14% and 9%. The “Population Hoechst High Intensity Objects (%)” value (Fibroblast; 12 h) was 0% and 1%, the “Population Membrane Permeable-Phenotype (%)” value (Fibroblast; 12 h) was 20% and 15% and 7% and the “Population Mitochondria Different-Phenotype (%)” value (Fibroblast; 12 h) was 0% and 2%. For the same compound, the “Population Mitotic Cells (%)” value (Fibroblast; 12 h) was 23% and 26% and 27% and 28%, the “Population Normal (%)” value (Fibroblast; 12 h) was 99% and 100% and 98% and the “Population Pyknosed Nuclei (%)” value (Fibroblast; 12 h) was 72% and 82% and 74%. The “Population Tubulin-Different-Phenotype (%)” value (Fibroblast; 12 h) was 14% and 10% and 4%, the “Population Apoptotic (%)” value (Fibroblast; 24 h) was 95% and 88% and 87% and the “Population Fragmented Nuclei (%)” value (Fibroblast; 24 h) was 15% and 21% and 13%. For the same compound, the “Population Healthy Nuclei (%)” value (Fibroblast; 24 h) was 5% and 3% and 4% and 2%, the “Population Hoechst High Intensity Objects (%)” value (Fibroblast; 24 h) was 0% and 1% and the “Population Membrane Permeable-Phenotype (%)” value (Fibroblast; 24 h) was 50% [middle of 4 runs]. For the same compound, the “Population Mitochondria Different-Phenotype (%)” value (Fibroblast; 24 h) was 0%, the “Population Mitotic Cells (%)” value (Fibroblast; 24 h) was 4% and 11% and 12% and the “Population Normal (%)” value (Fibroblast; 24 h) was 100% and 99% and 98%. For the same compound, the “Population Pyknosed Nuclei (%)” value (Fibroblast; 24 h) was 78% and 74% and 82% and 84%, the “Population Tubulin-Different-Phenotype (%)” value (Fibroblast; 24 h) was 50% [middle of 4 runs] and the “Population Apoptotic (%)” value (Fibroblast; 48 h) was 99% and 93% and 92% and 91%. The “Population Fragmented Nuclei (%)” value (Fibroblast; 48 h) was 27% and 28% and 20% and 22%, the “Population Healthy Nuclei (%)” value (Fibroblast; 48 h) was 3% and 4% and 7% and 6% and the “Population Hoechst High Intensity Objects (%)” value (Fibroblast; 48 h) was 0%. For the same compound, the “Population Membrane Permeable-Phenotype (%)” value (Fibroblast; 48 h) was 66% [middle of 4 runs], the “Population Mitochondria Different-Phenotype (%)” value (Fibroblast; 48 h) was 0% and 20% and the “Population Mitotic Cells (%)” value (Fibroblast; 48 h) was 0% and 6% and 7% and 8%. For the same compound, the “Population Normal (%)” value (Fibroblast; 48 h) was 100% and 99%, the “Population Pyknosed Nuclei (%)” value (Fibroblast; 48 h) was 69% and 66% and 72% and 71% and the “Population Tubulin-Different-Phenotype (%)” value (Fibroblast; 48 h) was 50% and 55% and 45% and 60%. The “Population Apoptotic (%)” value (HEK-293T; 12 h) was 56% and 55% and 68% and 63%, the “Population Fragmented Nuclei (%)” value (HEK-293T; 12 h) was 20% and 14% and 21% and the “Population Healthy Nuclei (%)” value (HEK-293T; 12 h) was 37% and 34% and 23% and 29%. The “Population Hoechst High Intensity Objects (%)” value (HEK-293T; 12 h) was 7% and 8% and 5%, the “Population Membrane Permeable-Phenotype (%)” value (HEK-293T; 12 h) was 11% and 12% and 7% and the “Population Mitochondria Different-Phenotype (%)” value (HEK-293T; 12 h) was 46% and 52% and 60% and 51%. For the same compound, the “Population Mitotic Cells (%)” value (HEK-293T; 12 h) was 43% and 44% and 31% and 36%, the “Population Normal (%)” value (HEK-293T; 12 h) was 92% and 91% and 94% and the “Population Pyknosed Nuclei (%)” value (HEK-293T; 12 h) was 41% and 51% and 55% and 50%. The “Population Tubulin-Different-Phenotype (%)” value (HEK-293T; 12 h) was 72% and 77% and 76%, the “Population Apoptotic (%)” value (HEK-293T; 24 h) was 85% and 83% and 86% and the “Population Fragmented Nuclei (%)” value (HEK-293T; 24 h) was 16% and 13%. For the same compound, the “Population Healthy Nuclei (%)” value (HEK-293T; 24 h) was 17% and 22% and 23% and 18%, the “Population Hoechst High Intensity Objects (%)” value (HEK-293T; 24 h) was 12% and 8% and 10% and 7% and the “Population Membrane Permeable-Phenotype (%)” value (HEK-293T; 24 h) was 10% and 7% and 6%. For the same compound, the “Population Mitochondria Different-Phenotype (%)” value (HEK-293T; 24 h) was 45% and 63% and 62%, the “Population Mitotic Cells (%)” value (HEK-293T; 24 h) was 14% and 16% and 13% and the “Population Normal (%)” value (HEK-293T; 24 h) was 87% and 91% and 89% and 92%. For the same compound, the “Population Pyknosed Nuclei (%)” value (HEK-293T; 24 h) was 66% and 64% and 63% and 65%, the “Population Tubulin-Different-Phenotype (%)” value (HEK-293T; 24 h) was 58% and 59% and 76% and 79% and the “Population Apoptotic (%)” value (HEK-293T; 48 h) was 90% and 89% and 87% and 81%. The “Population Fragmented Nuclei (%)” value (HEK-293T; 48 h) was 13% and 11% and 10%, the “Population Healthy Nuclei (%)” value (HEK-293T; 48 h) was 23% and 17% and 22% and 20% and the “Population Hoechst High Intensity Objects (%)” value (HEK-293T; 48 h) was 14% and 9% and 11%. The “Population Membrane Permeable-Phenotype (%)” value (HEK-293T; 48 h) was 11% and 6% and 5%, the “Population Mitochondria Different-Phenotype (%)” value (HEK-293T; 48 h) was 47% and 62% and 64% and 65% and the “Population Mitotic Cells (%)” value (HEK-293T; 48 h) was 9% and 10% and 12% and 18%. For the same compound, the “Population Normal (%)” value (HEK-293T; 48 h) was 85% and 90% and 88%, the “Population Pyknosed Nuclei (%)” value (HEK-293T; 48 h) was 63% and 71% and 66% and the “Population Tubulin-Different-Phenotype (%)” value (HEK-293T; 48 h) was 59% and 72% and 68% and 75%. The “Population Apoptotic (%)” value (U2OS; 12 h) was 40% and 72% and 59% and 58%, the “Population Fragmented Nuclei (%)” value (U2OS; 12 h) was 50% and 34% and 30% and the “Population Hoechst High Intensity Objects (%)” value (U2OS; 12 h) was 3% and 0%. The “Population Membrane Permeable-Phenotype (%)” value (U2OS; 12 h) was 66% and 53% and 62% and 43%, the “Population Mitochondria Different-Phenotype (%)” value (U2OS; 12 h) was 66% and 53% and 51% and 68% and the “Population Mitotic Cells (%)” value (U2OS; 12 h) was 41% [middle of 4 runs]. The “Population Normal (%)” value (U2OS; 12 h) was 96% and 100%, the “Population Pyknosed Nuclei (%)” value (U2OS; 12 h) was 38% and 46% and 61% and 63% and the “Population Tubulin-Different-Phenotype (%)” value (U2OS; 12 h) was 73% [middle of 4 runs]. The “Population Apoptotic (%)” value (U2OS; 24 h) was 70% and 85% and 89%, the “Population Fragmented Nuclei (%)” value (U2OS; 24 h) was 45% and 26% and 27% and 40% and the “Population Healthy Nuclei (%)” value (U2OS; 24 h) was 5% and 3% and 4% and 8%. For the same compound, the “Population Hoechst High Intensity Objects (%)” value (U2OS; 24 h) was 0% and 1%, the “Population Mitochondria Different-Phenotype (%)” value (U2OS; 24 h) was 100% and 57% and 75% and 80% and the “Population Mitotic Cells (%)” value (U2OS; 24 h) was 30% and 14% and 10%. For the same compound, the “Population Normal (%)” value (U2OS; 24 h) was 100% and 98%, the “Population Pyknosed Nuclei (%)” value (U2OS; 24 h) was 50% and 70% and 68% and the “Population Tubulin-Different-Phenotype (%)” value (U2OS; 24 h) was 100% and 85% and 40%. For the same compound, the “Population Apoptotic (%)” value (U2OS; 48 h) was 86% and 87% and 88% and 91%, the “Population Healthy Nuclei (%)” value (U2OS; 48 h) was 6% and 5% and 4% and the “Population Hoechst High Intensity Objects (%)” value (U2OS; 48 h) was 0%. For the same compound, the “Population Membrane Permeable-Phenotype (%)” value (U2OS; 48 h) was 100% and 90% and 85%, the “Population Mitochondria Different-Phenotype (%)” value (U2OS; 48 h) was 100% and 60% and 71% and the “Population Mitotic Cells (%)” value (U2OS; 48 h) was 13% and 12% and 8%. The “Population Normal (%)” value (U2OS; 48 h) was 100%, the “Population Pyknosed Nuclei (%)” value (U2OS; 48 h) was 60% and 50% and 80% and 73% and the “Population Tubulin-Different-Phenotype (%)” value (U2OS; 48 h) was 100% and 85%.

Reference: ChEMBL document CHEMBL5303300, “EUbOPEN Chemogenomics Library - Multiplex” (2023)
